# Columns and labels:
# Cavia porcellus [1] = experiment: Histamine induced lethality, at 60-min pretreatment time when 1 mg/kg compound was administered perorally in guinea pigs; assay type: functional; conditions: route oral
# Cavia porcellus [2] = experiment: Histamine induced lethality, at 60-min pretreatment time when 3 mg/kg compound was administered perorally in guinea pigs; assay type: functional; conditions: route oral
# Cavia porcellus [3] = experiment: Histamine induced lethality, at 60-min pretreatment time when 30 mg/kg compound was administered perorally in guinea pigs; assay type: functional; conditions: route oral
# Felis catus [4] = experiment: The compound dose required for 50% block of H1 histamine activity, when administarted intra venously in cats; assay type: functional
# Summary of the method: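 Cats given test compound iv (0.001-20 mg/kg), with blood pressure recorded continuously. Histamine 0.5 μg/kg iv was given to induce hypotension, before and 5, 10 and 20 min after each dose. The antihistaminic dose was the one inhibiting the histamine response by >50%. Values are mean ± SD over the number of experiments per compound.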
# Cavia porcellus [5] = species on record: Cavia porcellus; experiment: Effective dose that protects guinea pigs against histamine induced lethality, at 1 hour pretreatment time; assay type: functional
# Summary of the method: (§1)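 Survival at 24 h after challenge was scored as protection. Groups of 5–10 animals per treatment; ED50 was calculated by the Litchfield–Wilcoxon method or by computer probit analysis.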
# Felis catus [6] = experiment: The compound dose required to elicit marked cortical slowing and spindling, when administarted intra venously in cats; assay type: functional
# Summary of the method: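 Cats given test compound iv (0.001-20 mg/kg), with spontaneous EEG inspected after each dose for cortical slowing, synchrony and spindle-type activity. The sedative dose was the one producing marked slowing and spindling (synchrony). Values are mean ± SD over the number of experiments per compound.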
# Cavia porcellus [7] = species on record: Cavia porcellus; experiment: Effective dose that protects guinea pigs against histamine induced lethality at 6 hours pretreatment time; assay type: functional; summary of the method: as §1
# [8] = target: Histamine H1 receptor (Cavia porcellus) (UniProt P31389); experiment: Histamine induced lethality, at 60-min pretreatment time of 0.1 mg/kg p.o. in guinea pigs.; assay type: functional, organism-based; parameters: dose 0.1 mg/kg; conditions: at 0.1 mg/kg
# Chain of Histamine H1 receptor (Cavia porcellus) (P31389 whole entry): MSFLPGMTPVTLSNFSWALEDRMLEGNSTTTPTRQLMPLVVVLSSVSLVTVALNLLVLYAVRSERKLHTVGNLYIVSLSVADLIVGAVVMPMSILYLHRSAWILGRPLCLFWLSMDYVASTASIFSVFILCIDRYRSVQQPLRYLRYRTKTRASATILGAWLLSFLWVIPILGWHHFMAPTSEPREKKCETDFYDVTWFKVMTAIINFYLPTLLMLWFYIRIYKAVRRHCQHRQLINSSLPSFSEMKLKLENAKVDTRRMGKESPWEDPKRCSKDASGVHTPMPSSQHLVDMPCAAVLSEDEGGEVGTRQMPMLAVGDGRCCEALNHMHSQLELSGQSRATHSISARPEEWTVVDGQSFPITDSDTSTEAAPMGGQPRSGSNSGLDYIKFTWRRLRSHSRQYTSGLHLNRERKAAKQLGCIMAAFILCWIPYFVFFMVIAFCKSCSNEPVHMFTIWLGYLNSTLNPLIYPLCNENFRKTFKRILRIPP
# Cavia porcellus [9] = experiment: Histamine induced lethality, at 60-min pretreatment time when 0.3 mg/kg compound was administered perorally in guinea pigs; assay type: functional; conditions: route oral
# [10] = target: Histamine H1 receptor (Cavia porcellus) (UniProt P31389); experiment: Histamine induced lethality, at 30-min pretreatment time of 3 mg/kg i.p. in guinea pigs.; assay type: functional, organism-based; parameters: dose 3 mg/kg; conditions: at 3 mg/kg
# Cavia porcellus [11] = experiment: Histamine induced lethality, at 30-min pretreatment time when 30 mg/kg compound was administered intra peritoneallyn guinea pigs; assay type: functional
# Cavia porcellus [12] = experiment: Histamine induced lethality, at 60-min pretreatment time when 0.1 mg/kg compound was administered perorally in guinea pigs; assay type: functional; conditions: route oral
# Cavia porcellus [13] = experiment: Histamine induced lethality, at 30-min pretreatment time when 1 mg/kg compound was administered perorally in guinea pigs; assay type: functional; conditions: route oral
# Cavia porcellus [14] = experiment: Histamine induced lethality, at 30-min pretreatment time when 1 mg/kg compound was administered intra peritoneally in guinea pigs; assay type: functional
# Cavia porcellus [15] = experiment: Histamine induced lethality, at 30-min pretreatment time when 30 mg/kg compound was administered intra peritoneally in guinea pigs; assay type: functional
# Cavia porcellus [16] = experiment: Histamine induced lethality, at 30-min pretreatment time when 3 mg/kg compound was administered intra peritoneally in guinea pigs; assay type: functional
# Cavia porcellus [17] = experiment: Histamine induced lethality, at 30-min pretreatment time when 0.3 mg/kg compound was administered intra peritoneally in guinea pigs; assay type: functional
SMILES,survival at 3 mg/kg (Cavia porcellus [2]) [%],survival at 30 mg/kg (Cavia porcellus [3]) [%],ED50 (Cavia porcellus [5]) [mg/kg],Dose (Felis catus [6]) [mg/kg],ED50 (Cavia porcellus [7]) [mg/kg],Survival [8] [%],further results
CN(C)CCC1CN(C)C(=S)c2cc(Br)ccc2O1 (stereo not drawn),67,100,,,,,survival at 1 mg/kg (Cavia porcellus [1]): 0%
CN(C)CCC1CN(C)C(=S)c2cc(C(F)(F)F)ccc2O1 (stereo not drawn),33,100,,,,,
CN(C)CCC(c1ccc(Br)cc1)c1ccccn1 (stereo not drawn) [BROMPHENIRAMINE],,,0.08,1.7,2.5,40,Dose (Felis catus [4]): 1.3 mg/kg; survival at 0.3 mg/kg (Cavia porcellus [9]): 100%
CN(C)CCC1CN(C)C(=O)c2cccnc2S1 (stereo not drawn),,,,,,,Survival [10]: 0%; survival at 30 mg/kg (Cavia porcellus [11]): 67%
CN(C)CCC1CN(C)C(=S)c2ccccc2O1 (stereo not drawn),0,100,,>20,,,survival at 1 mg/kg (Cavia porcellus [1]): 0%; survival at 0.1 mg/kg (Cavia porcellus [12]): 100%; survival at 1 mg/kg (Cavia porcellus [13]): 50%
CN(C)CCC1CN(C)C(=O)c2cc(Cl)cnc2O1 (stereo not drawn),,,0.3,,28,,survival at 1 mg/kg (Cavia porcellus [1]): 100%; survival at 0.3 mg/kg (Cavia porcellus [9]): 33%
CN1CC(CCN2CCCC2)Oc2ncccc2C1=S (stereo not drawn),80,67,,,,,
CN(C)CCC1CN(C)C(=O)c2cnccc2O1 (stereo not drawn),,,,,,,Survival [10]: 67%; survival at 1 mg/kg (Cavia porcellus [14]): 33%; survival at 30 mg/kg (Cavia porcellus [15]): 100%
COc1ccc(CCN2CCC(Nc3nc4ccccc4n3Cc3ccc(F)cc3)CC2)cc1 [ASTEMIZOLE],,,,8,,,Dose (Felis catus [4]): 0.43 mg/kg
CN(C)CCC1CN(C)C(=O)c2cc3ccccc3nc2O1 (stereo not drawn),,,,,,,Survival [10]: 100%; survival at 1 mg/kg (Cavia porcellus [14]): 0%
CCOC(=O)N1CCC(=C2c3ccc(Cl)cc3CCc3cccnc32)CC1 [LORATADINE],,,,20,,,Dose (Felis catus [4]): 0.43 mg/kg
Cc1ccc2c(n1)OC(CCN(C)C)CN(C)C2=S (stereo not drawn),,,0.06,,> 2,80,survival at 0.3 mg/kg (Cavia porcellus [9]): 100%
CN(C)CCC1CN(C)C(=S)c2cc(Cl)ccc2O1 (stereo not drawn),100,,,10,,,survival at 1 mg/kg (Cavia porcellus [1]): 33%
CCN(C)CCC1CN(C)C(=S)c2cccnc2O1 (stereo not drawn),60,100,,,,,survival at 1 mg/kg (Cavia porcellus [1]): 0%
CN1CC(CCN2CCC2)Oc2ncccc2C1=S (stereo not drawn),,,0.04,,1,100,
CN(C)CCC1(C)CN(C)C(=S)c2cccnc2O1 (stereo not drawn),,,0.12,,6,40,survival at 1 mg/kg (Cavia porcellus [1]): 100%; survival at 0.3 mg/kg (Cavia porcellus [9]): 67%
CN(C)CCC1CN(C)C(=S)c2cnccc2O1 (stereo not drawn),,,,,,,Survival [10]: 100%; survival at 1 mg/kg (Cavia porcellus [14]): 0%; survival at 30 mg/kg (Cavia porcellus [15]): 100%
CN1CC(CCN2CCC2)Oc2ccc(C(F)(F)F)cc2C1=S (stereo not drawn),33,100,,,,,

SMILES,survival at 3 mg/kg (Cavia porcellus [2]) [%],survival at 30 mg/kg (Cavia porcellus [3]) [%],ED50 (Cavia porcellus [5]) [mg/kg],Dose (Felis catus [6]) [mg/kg],ED50 (Cavia porcellus [7]) [mg/kg],Survival [8] [%],further results
CN(C)CCC1CN(C)C(=S)c2cc3ccccc3nc2O1 (stereo not drawn),,,0.1,,2.9,67,survival at 0.3 mg/kg (Cavia porcellus [9]): 100%
CN1CC(CCN)Oc2ncccc2C1=S (stereo not drawn),,0,,,,,
CN(C)CCC1CN(C)C(=S)c2cccnc2O1 (stereo not drawn) [ROCASTINE],,,0.12,>20,6,50,Dose (Felis catus [4]): 0.5 mg/kg; survival at 0.3 mg/kg (Cavia porcellus [9]): 100%
CN1CC(CCN2CCC2)Oc2ncc(Cl)cc2C1=S (stereo not drawn),,,0.02,>20,0.02,100,Dose (Felis catus [4]): 0.005 mg/kg
CN(C)CCC1CN(C)C(=S)c2cc(Br)cnc2O1 (stereo not drawn),,,0.05,,2,100,
CN(C)CCOC(c1ccccc1)c1ccccc1 [DIPHENHYDRAMINE],67,,2.8,0.6,38,,Dose (Felis catus [4]): 0.75 mg/kg; survival at 1 mg/kg (Cavia porcellus [1]): 33%
CN(C)CCC1CN(C)C(=S)c2ccc(Cl)cc2O1 (stereo not drawn),100,100,,,,,survival at 1 mg/kg (Cavia porcellus [1]): 0%; survival at 0.3 mg/kg (Cavia porcellus [9]): 0%
CN1CC(CCN2CCC2)Oc2ncc(Br)cc2C1=S (stereo not drawn),100,,0.09,,0.1,60,survival at 1 mg/kg (Cavia porcellus [1]): 60%
COc1ccc2c(c1)C(=S)N(C)CC(CCN(C)C)O2 (stereo not drawn),0,100,,,,,
CN1CC(CCN2CCC2)Oc2ncccc2C1=O (stereo not drawn),,,0.13,>20,6,67,Dose (Felis catus [4]): 0.6 mg/kg; survival at 0.3 mg/kg (Cavia porcellus [9]): 100%
CN1CC(CCN2CCC2)Oc2ncc(Cl)cc2C1=O (stereo not drawn),,,0.04,>20,0.8,100,Dose (Felis catus [4]): 0.06 mg/kg
CNCCC1CN(C)C(=S)c2cccnc2O1 (stereo not drawn),0,100,,>20,,,
COc1ccc(CCN(C)CCC2CN(C)C(=S)c3cccnc3O2)cc1 (stereo not drawn),33,100,,,,,
CN(C)CCC1CN(C)C(=S)c2cc(Cl)cnc2O1 (stereo not drawn),,,0.04,>20,0.6,100,Dose (Felis catus [4]): 0.5 mg/kg
CN(C)CCC1CN(C)C(=S)c2ccc3ccccc3c2O1 (stereo not drawn),,,,,,,survival at 3 mg/kg (Cavia porcellus [16]): 33%; survival at 30 mg/kg (Cavia porcellus [15]): 100%
CN(C)CCC1CN(C)C(=S)c2cccnc2S1 (stereo not drawn),,,,,,,survival at 3 mg/kg (Cavia porcellus [16]): 0%; survival at 30 mg/kg (Cavia porcellus [15]): 100%
CN(C)CCC1CN(C)C(=S)c2cc3ccccc3cc2O1 (stereo not drawn),,,,>20,,,Survival [10]: 67%; Dose (Felis catus [4]): 0.5 mg/kg; survival at 0.3 mg/kg (Cavia porcellus [17]): 100%; survival at 30 mg/kg (Cavia porcellus [15]): 100%
